Experimental data pooled from the literature.
Each line is one published result; the experiments were not run side by side.
Organism: Candida albicans
Read-out: microbial growth
Technique: broth dilution

| SMILES | system | conditions | MIC |
| --- | --- | --- | --- |
| CC(=O)N1CCN(c2ccc(OCC3COC(Cn4ccnc4)(c4ccc(Cl)cc4Cl)O3)cc2)CC1 (centres unmarked) | 14936 | 48 h | 2 µM |
| Nc1nn2c(-c3ccc(Cl)cc3Cl)cc(-c3ccc(OCc4ccccc4)cc3)nc2c1N=Nc1ccc(F)cc1 | ATCC10231 |  | 62.5 µg/mL |
| OC(Cn1cncn1)(Cn1cncn1)c1ccc(F)cc1F | 8 | 24 h | 1 µg/mL |
| C/C(=N\C(=N)/N=C(\C)c1c(O)c2ccccc2oc1=O)c1c(O)c2ccccc2oc1=O |  | 48 h | 31.2 µg/mL |
| COc1ccc(N=Nc2c(N)nn3c(-c4ccc(C)cc4)cc(-c4ccc(OCc5ccccc5)cc4)nc23)cc1 | ATCC10231 |  | 62.5 µg/mL |
| C[C@@H]1[C@H](O)[C@@H](C)/C=C/C=C/C=C/C=C/C=C/C=C/C=C/[C@H](O[C@@H]2O[C@H](C)[C@@H](O)[C@H](N)[C@@H]2O)C[C@@H]2O[C@](O)(C[C@@H](O)C[C@@H](O)[C@H](O)CC[C@@H](O)C[C@@H](O)CC(=O)O[C@H]1C)C[C@H](O)[C@H]2C(=O)O | 17546 | 48 h | < 0.25 µM |
| N#CC(C#N)=C1SC(C(=O)c2ccc(Nc3cnccn3)cc2)=NN1c1ccccc1 | ATCC10231 |  | 100 µg/mL |
| OC(Cn1cncn1)(Cn1cncn1)c1ccc(F)cc1F | ATCC90028 | 48 h | 8 µg/mL |
| COc1ccc(N=Nc2c(N)nn3c(-c4ccc(Cl)cc4Cl)cc(-c4ccc(OCc5ccccc5)cc4)nc23)cc1 | ATCC10231 |  | 62.5 µg/mL |
| N#CC(C#N)=C1SC(C(=O)c2ccc(Nc3cnccn3)cc2)=NN1c1ccc([N+](=O)[O-])cc1 | ATCC10231 |  | 12.5 µg/mL |
| N#CC(=C1C=CC(=NOC(=O)OCc2ccccc2)C=C1)c1ccccc1 | ATCC10231 | 48 h | 256 µg/mL |
| C/C(=N\C(=O)/N=C(\C)c1c(O)c2ccccc2oc1=O)c1c(O)c2ccccc2oc1=O |  | 48 h | 31.2 µg/mL |
| CCn1c2ccccc2c2cc(CNC)ccc21 | SN152 | 24 h | 64 µg/mL |
| C/C(=N\CCNCC/N=C(\C)c1c(O)c2ccccc2oc1=O)c1c(O)c2ccccc2oc1=O |  | 48 h | 7.81 µg/mL |
| CCON=C1C=CC(=C(C#N)c2ccccc2)C=C1 | ATCC10231 | 48 h | 256 µg/mL |
| N=c1sc(C(=O)c2ccc(Nc3cnccn3)cc2)nn1-c1ccc([N+](=O)[O-])cc1 | ATCC10231 |  | 12.5 µg/mL |
| Nc1nn2c(-c3ccco3)cc(-c3ccc(OCc4ccccc4)cc3)nc2c1N=Nc1ccc(F)cc1 | ATCC10231 |  | 125 µg/mL |
| C=CC(=O)ON=C1C=CC(=C(C#N)c2ccccc2)C=C1 | ATCC10231 | 48 h | 2 µg/mL |
| O=C1/C(=C/c2ccc3ccccc3c2O)NC(=S)N1c1ccccc1 | ATCC10 ATCC10231 |  | 20 µg/mL |
| N=c1sc(C(=O)c2ccc(Nc3cnccn3)cc2)nn1-c1ccccc1 | ATCC10231 |  | 100 µg/mL |
| OC(Cn1cncn1)(Cn1cncn1)c1ccc(F)cc1F | SP3903 | 48 h | 4 µM |
| C[C@@H]1[C@H](O)[C@@H](C)/C=C/C=C/C=C/C=C/C=C/C=C/C=C/[C@H](O[C@@H]2O[C@H](C)[C@@H](O)[C@H](N)[C@@H]2O)C[C@@H]2O[C@](O)(C[C@@H](O)C[C@@H](O)[C@H](O)CC[C@@H](O)C[C@@H](O)CC(=O)O[C@H]1C)C[C@H](O)[C@H]2C(=O)O | ATCC10231 | 48 h | 2 µg/mL |
| C/C(=N\NC(=O)/N=C(\C)c1c(O)c2ccccc2oc1=O)c1c(O)c2ccccc2oc1=O |  | 48 h | 31.2 µg/mL |
| C#CCOC(=O)ON=C1C=CC(=C(C#N)c2ccccc2)C=C1 | ATCC10231 | 48 h | 4 µg/mL |
| C/C(=N\C1CCCCC1/N=C(\C)c1c(O)c2ccccc2oc1=O)c1c(O)c2ccccc2oc1=O (centres unmarked) |  | 48 h | 31.2 µg/mL |
| Cc1ccc(-c2cc(-c3ccc(OCc4ccccc4)cc3)nc3c(N=Nc4ccc(F)cc4)c(N)nn23)cc1 | ATCC10231 |  | 62.5 µg/mL |
